In ChEMBL document CHEMBL1134645, “Discovery of small-molecule inhibitors of Bcl-2 through structure-based computer screening” (J Med Chem, 2001):

target: T1, Apoptosis regulator Bcl-2 (Homo sapiens, UniProt P10415); assay: Inhibitory activity against Bcl-2 using bromide assay
How it was run: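 HL-60 cells in RPMI 1640 with 10% FBS at 37 °C and 5% CO2 were plated at 2000–4000 cells/well, with various compound concentrations added at the start. After 4 days, MTT was added for 4 h at 37 °C. Formazan was solubilized in 2-propanol and absorbance read. IC50 is for inhibition of cell growth.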

T1 sequence (P10415 whole entry): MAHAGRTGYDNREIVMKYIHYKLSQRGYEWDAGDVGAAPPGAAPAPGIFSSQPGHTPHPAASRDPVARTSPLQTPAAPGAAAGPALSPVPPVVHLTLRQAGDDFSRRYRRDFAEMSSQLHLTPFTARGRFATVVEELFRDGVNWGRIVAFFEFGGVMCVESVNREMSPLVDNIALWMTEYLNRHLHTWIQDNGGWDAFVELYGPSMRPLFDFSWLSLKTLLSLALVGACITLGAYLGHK

Row | IC50 | SMILES
1 | 4 µM | COc1ccc2c(c1)CCc1cc(OC)ccc1/[N+]([O-])=[N+]\2[O-]

target: T1, Apoptosis regulator Bcl-2; assay: Inhibitory activity against Bcl-2
How it was run: (§1)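 FP competition assay with recombinant GST-fused Bcl-2 (46 kDa), final 270 nM, and a fluorescein-labelled 16-mer Bak BH3 peptide tracer, final 290 nM, in 1X PBS. Compound added with final DMSO below 1%, incubated 10 min at room temperature, and polarization read at ex 485/em 535 nm. Screening was at 100 μM. IC50 came from 6–7-point serial dilutions from 100 μM, in triplicate.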

Row | Ki | SMILES | IC50
2 | – | CCOC(=O)C(C#N)C1c2cc(Br)ccc2OC(N)C1C(=O)OCC (stereo not drawn) | 9 µM
3 | – | Cc1cc(Cl)cc(C(=O)Nc2cc(S(=O)(=O)c3ccc(Cl)cc3)ccc2Cl)c1O | 3.3 µM
4 | 2.4 µM | CC(C)C(C(=O)O)N1C(=O)/C(=C/c2ccc(Br)cc2)SC1=S (stereo not drawn) | –
5 | – | CCCC[C@H]1C(=O)O[C@H](C)[C@H](NC(=O)c2cccc(NC=O)c2O)C(=O)O[C@@H](C)[C@@H]1OC(=O)CC(C)C [ANTIMYCIN A3] | 2 µM

target: T1, Apoptosis regulator Bcl-2; assay: In vitro inhibitory activity against Bak-Bh3 peptide binding to the Bcl-2; how it was run: as §1

Row | SMILES | IC50
6 | O=C1c2cc(Br)ccc2-c2ccc3c4ccc5c6c(ccc(c7ccc1c2c73)c64)C(=O)c1cc(Br)ccc1-5 | 7.7 µM

target: T1, Apoptosis regulator Bcl-2; assay: In vitro inhibitory activity against Bak-Bh3 peptide binding to the Bcl-2 using human myeloid leukemia cell line HL-60
How it was run: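 Fluorescence polarization competition with 46 kDa recombinant GST-fused Bcl-2 (270 nM final) and 16-mer fluorescein-labelled Bak BH3 tracer (290 nM final) in PBS, preincubated 20 min at room temperature. Compound added (DMSO <1%), read after 10 min at room temperature, ex 485/em 535 nm. IC50 from 6–7 point serial dilutions in triplicate starting at 100 μM.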

Row | IC50 | SMILES
7 | 10.4 µM | COc1ccc2c(c1)C(=O)C1C=C([N+]#N)C=CC1N2 (stereo not drawn)
8 | 14 µM | O=c1c2ccc(S(=O)(=O)c3ccc4c(=O)n5c6ccccc6nc5c5cccc3c45)c3cccc(c32)c2nc3ccccc3n12
9 | 11.7 µM | Brc1cccc[n+]1-c1ccc2cc(-[n+]3ccccc3Br)ccc2c1
10 | 10.4 µM | COc1ccc2c(c1)CCc1cc(OC)ccc1/[N+]([O-])=[N+]\2[O-]
11 | 5.8 µM | N=C(N)c1ccc(/N=N/c2c(O)ccc3c2[nH]c2ccccc23)cc1

target: T1, Apoptosis regulator Bcl-2; assay: In vitro inhibition of Bak-Bh3 peptide binding to the Bcl-2 using human myeloid leukemia cell line HL-60; Inactive

Row | IC50 | SMILES
12 | Not Active | C[n+]1cc2c3cc4c(cc3ccc2c2ccc3c(c21)OCO3)OCO4
13 | Not Active | CN1COc2ccc3ccc4c(c3c2C1)CN(C)CO4
14 | Not Active | Cc1cc2c(cc1C)[n+]([O-])c(-c1nc3ccccc3s1)c(N)[n+]2[O-]
15 | Not Active | O=C1c2ccccc2-c2cc(O)c3c4c(O)cc5c6c(ccc(c7ccc1c2c73)c64)C(=O)c1ccccc1-5
16 | Not Active | c1cc[n+]2c(c1)-c1cccc[n+]1CCC2
17 | Not Active | CN(C)CCNCCCNc1c2ccccc2nc2cccc([N+](=O)[O-])c12
18 | Not Active | O=C(CSc1nc2ccccc2s1)c1sc2sc3ccccc3[n+]2c1O
19 | Not Active | c1cc[n+]2cc3ccc4c[n+]5ccccc5cc4c3cc2c1
20 | Not Active | O=c1c2ccccc2c2nc3ccc4c(=O)c5ccccc5c5nc6ccc1c2c6c3c45
21 | Not Active | CN1C(=O)c2ccc3c4ccc5c(=O)n6c7ccccc7nc6c6ccc(c7ccc(c2c37)C1=O)c4c56
22 | Not Active | Cc1cc(-c2ccccc2)[nH]c2nc3ccccc3[n+]1-2
23 | Not Active | COc1cc2ccc3c4cc5c(cc4c[n+](C)c3c2cc1OC)OCO5
24 | Not Active | Cn1c(=O)c2nc(-[n+]3ccc(-c4ccccc4)cc3)[nH]c2n(C)c1=O
25 | Not Active | COc1cc2ccc3c[n+]4ccccc4cc3c2cc1OC
26 | Not Active | Nc1nc(N)c2c(n1)[n+]([O-])c1ccccc1[n+]2[O-]
27 | Not Active | COc1ccc2c(c1)c[n+](C)c1c3cc(OC)c(OC)cc3ccc21
28 | Not Active | [O-][n+]1c2c([n+]([O-])c3c4ccccc4ccc31)-c1cccc3cccc-2c13
29 | Not Active | O=C1c2ccccc2C(=O)c2c1ccc1nc3c(ccc4c(O)c5ccccc5c(O)c43)nc21
30 | Not Active | O=C1c2ccc[n+]3c2-c2c1ccc[n+]2CC3
31 | Not Active | O=C1NC(=O)c2ccc3c4ccc5c6c(ccc(c7ccc1c2c73)c64)C(=O)N(c1ccccc1)C5=O
32 | Not Active | O=C(CSc1ccccn1)c1sc2cccc[n+]2c1O
33 | Not Active | OC1C[n+]2cc3ccccn3c2-c2cccc[n+]21 (stereo not drawn)
34 | Not Active | CS1(C)=NC(=O)C2=C(N=1)c1ccccc1S2(=O)=O
35 | Not Active | NCC(=O)c1ccc2cc(Br)c3ccccc3c2c1
36 | Not Active | COc1cc2cc[n+]3c4ccc([N+](=O)[O-])cc4ccc3c2cc1OC.[Cl-]

Row | SMILES | IC50
37 | O=C1c2cc([N+](=O)[O-])ccc2-c2ccc3c4ccc5c6c(ccc(c7ccc1c2c73)c64)C(=O)c1cc([N+](=O)[O-])ccc1-5 | Not Active
38 | O=C1c2ccccc2-c2ccc3c4ccc5c6c(ccc(c7ccc1c2c73)c64)C(=O)c1ccccc1-5 | Not Active
